Data: ChEMBL document CHEMBL1128514, “9-substituted acridine derivatives with long half-life and potent antitumor activity: synthesis and structure-activity relationships” (J Med Chem, 1995)
pIC50: −log10 of the molar value. Several values for one entry are separate records, joined by “and”; a condition that tells them apart may be missing. Identical values can stand only once.

How the values were obtained:
DNA topoisomerase II = DNA topoisomerase II (Homo sapiens, UniProt P11388+Q02880); assay: In vitro 50% inhibition of topoisomerase II mediated k-DNA decatenation; assay type: protein assay
HL-60 = assay: In vitro cytotoxicity against human leukemic HL-60 cell line.; assay type: functional, cell-based
Outline: (§1)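 Growth inhibition over 72 h by XTT tetrazolium microculture assay with phenazine methosulfate-XTT for 6 h at 37 °C. Absorbance read at 450 and 630 nm. Six to seven concentrations per compound; IC50 from median-effect plot.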

L1210 = assay: The compound was tested for the cytotoxicity against L1210 cell lines; assay type: functional, cell-based; settings: Mus musculus; outline: as §1
CEM-VLB = assay: The compound was tested for the cytotoxicity against human leukemic CEM/VBL cell lines; assay type: functional, cell-based
CCRF-CEM = assay: The compound was tested for the cytotoxicity against human leukemic CCRF-CEM cell lines; assay type: functional, cell-based
[1] = The compound was tested for the cytotoxicity DC-3F cell lines; assay type: functional, cell-based; settings: Cricetulus griseus, DC3F
DC3F/AD-II = assay: The compound was tested for the cytotoxicity against human leukemic DC-3F/ADII cell lines, activity is expressed as IC50 values.; assay type: functional, cell-based; settings: Cricetulus griseus
CCRF S-180 = assay: The compound was tested for the cytotoxicity against S180 cell lines; assay type: functional, cell-based; settings: Mus musculus; outline: as §1
CEM-VM1 = assay: The compound was tested for the cytotoxicity against human leukemic CEM/VM-1 cell lines; assay type: functional, cell-based
Mus musculus [2] = assay: The compound (7.5 mg/kg, ip) was tested for change in average weight of BDF2 mice bearing B16 melanoma.; assay type: functional
Outline: (§2)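 BD2F1 female mice, 19-21 g, carrying subcutaneous tumor brei (0.2 mL); compounds in DMSO given ip once daily × 5 starting day 3. Average body weight change (g) taken on day 14. Five mice per dose; untreated and DMSO-vehicle controls.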

Mus musculus [3] = assay: The compound (7.5 mg/kg, ip) was tested for change in average weight of BDF2 mice bearing Lewis lung carcinoma.; assay type: functional; outline: as §2
Mus musculus [4] = species on record: Mus musculus; assay: Average tumor volume of the B-16 melanoma; assay type: functional
Outline: (§3)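 BD2F1 female mice, 19-21 g, given subcutaneous 0.2 mL solid tumor brei; dosed ip in DMSO daily for 5 days from day 3 (AHMA 7.5-10 mg/kg, VP-16 10, m-AMSA 5 mg/kg). Tumor volume on day 14 as length × width × width/2 (mm3), expressed as T/C versus untreated. Five mice per dose; DMSO-only group included; two experiments.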

Mus musculus [5] = species on record: Mus musculus; assay: Average tumor volume of the E0771 mammary adenocarcinoma,; assay type: functional; outline: as §3
Mus musculus [6] = species on record: Mus musculus; assay: Average tumor volume of the Lewis lung carcinoma; assay type: functional; outline: as §3
Mus musculus [7] = assay: The compound (7.5 mg/kg, ip) was tested for change in average weight of BDF2 mice bearing E0771 mammary adenocarcinoma; assay type: functional; outline: as §2
Mus musculus [8] = assay: The compound (10 mg/kg, ip) was tested for change in average weight of BDF2 mice bearing B16 melanoma.
Mus musculus [9] = assay: The compound ( ip) was tested for change in average weight of BDF2 mice bearing E0771 mammary adenocarcinoma.
Mus musculus [10] = assay: The compound (10 mg/kg, ip) was tested for change in average weight of BDF2 mice bearing Lewis lung carcinoma.

| SMILES | IC50 (DNA topoisomerase II) | pIC50 (HL-60) | pIC50 (L1210) | also measured |
| --- | --- | --- | --- | --- |
| COc1ccc2c(Oc3ccc(COC(=O)NC(C)C)cc3)c3ccccc3nc2c1 | > 100 µM | 6.38 |  |  |
| CC(=O)OCc1cc(N)cc(Nc2c3ccccc3nc3ccccc23)c1 |  | 7.55 | 7.47 |  |
| CC(C)NC(=O)OCc1ccc(Oc2c3ccccc3nc3ccccc23)cc1 | 20 µM | 5.83 |  |  |
| CC(C)NC(=O)OCc1ccc(Sc2c3ccccc3nc3ccccc23)cc1 | 50 µM | 5.55 |  |  |
| CNC(=O)OCc1ccc(Sc2c3ccccc3nc3ccccc23)cc1 | 20 µM | 5.71 |  |  |
| CC(=O)Nc1cc(CO)cc(Nc2c3ccccc3nc3ccccc23)c1 |  | 7.74 | 7.55 |  |
| O=C(O)CCC(=O)Nc1cc(COC(=O)CCC(=O)O)cc(Nc2c3ccccc3nc3ccccc23)c1 | > 100 µM | 5.37 | 6.00 | pIC50 (CCRF S-180): 5.74 |
| CNC(=O)OCc1ccc(Sc2c3ccccc3nc3cc(OC)ccc23)cc1 | > 100 µM | 5.57 |  |  |
| COc1ccc2c(Oc3ccc(CO)cc3)c3ccccc3nc2c1 | 20 µM | 5.98 |  |  |
| CNC(=O)OCc1ccc(Oc2c3ccccc3nc3cc(OC)ccc23)cc1 | 50 µM | 6.02 |  |  |
| CC(=O)CCC(=O)Nc1cc(CO)cc(Nc2c3ccccc3nc3ccccc23)c1 | < 1 µM | 7.60 | 7.35 | pIC50 (CCRF S-180): 7.15 |
| Cl.Nc1cc(CO)cc(Nc2c3ccccc3nc3ccccc23)c1 |  | 7.60 |  | AWC (Mus musculus [2]): -0.3 g; AWC (Mus musculus [3]): 0.1 g; T/C (Mus musculus [4]): 0.23 and 0.18; T/C (Mus musculus [5]): 0.13 and 0.14; T/C (Mus musculus [6]): 0.55 and 0.23; AWC (Mus musculus [7]): 0.6 g; AWC (Mus musculus [8]): -1.9 g; AWC (Mus musculus [9]): 0.6 g; AWC (Mus musculus [10]): -0.4 g |
| COc1ccc2c(Sc3ccc(COC(=O)NC(C)C)cc3)c3ccccc3nc2c1 | > 100 µM | 5.81 |  |  |

Second part, led by results:

| IC50 (DNA topoisomerase II) | SMILES | pIC50 (HL-60) | pIC50 (L1210) | also measured |
| --- | --- | --- | --- | --- |
| 1 µM | Nc1cc(CO)cc(Nc2c3ccccc3nc3ccccc23)c1 |  | 7.80 | pIC50 (CEM-VLB): 5.42; pIC50 (CCRF-CEM): 6.58; pIC50 [1]: 8.30; pIC50 (DC3F/AD-II): 7.27; pIC50 (CCRF S-180): 7.52; pIC50 (CEM-VM1): 5.80 |
| > 100 µM | OCc1ccc(Sc2c3ccccc3nc3ccccc23)cc1 | 5.48 |  |  |
| 20 µM | CNC(=O)OCc1ccc(Oc2c3ccccc3nc3ccccc23)cc1 | 6.17 |  |  |
| < 1 µM | CC(=O)CCC(=O)Nc1cc(COC(=O)CCC(C)=O)cc(Nc2c3ccccc3nc3ccccc23)c1 | 7.82 | 7.01 | pIC50 (CCRF S-180): 7.01 |
| 20 µM | O=C(O)CCC(=O)Nc1cc(CO)cc(Nc2c3ccccc3nc3ccccc23)c1 | 5.30 | 6.48 | pIC50 (CCRF S-180): 5.97 |
| 50 µM | COc1ccc2c(Sc3ccc(CO)cc3)c3ccccc3nc2c1 | 5.74 |  |  |
| > 100 µM | OCc1ccc(Oc2c3ccccc3nc3ccccc23)cc1 | 4.89 |  |  |
